# In ChEMBL document CHEMBL1126834, “Chemistry, binding affinities, and behavioral properties of a new class of "antineophobic" mitochondrial DBI receptor complex (mDRC) ligands” (J Med Chem, 1993):
# Legend:
# Cannabinoid receptor 1 = Cannabinoid receptor 1 (Rattus norvegicus, UniProt P20272); experiment: Inhibitory activity, measured by displacement [3H]CP-55940 from cannabinoid receptor (CB1) in rat brain; format: tissue-based
# [1] = Inhibitory activity at GABA B receptor, measured by the ability to displace [3H]baclofen from GABA B receptor in rat brain; format: tissue-based
# [2] = target: GABA-A receptor; anion channel; experiment: Inhibitory activity at GABA A receptor, measured by the ability to displace [35S]TBPS from GABA A receptor in rat brain; format: tissue-based
# [3] = target: GABA-A receptor; anion channel; experiment: Inhibitory activity at GABA A receptor, measured by the ability to displace [3H]GABA from GABA A receptor in rat brain; format: tissue-based
# [4] = target: GABA-A receptor; anion channel; experiment: Inhibitory activity at GABA A receptor, measured by the ability to displace [3H]flumazenil from GABA A receptor in rat brain; format: tissue-based
# [5] = target: GABA-A receptor; anion channel; experiment: Inhibitory activity at GABA A receptor, measured by the ability to displace [3H]zolpidem from GABA A receptor in rat brain; format: tissue-based
# [6] = target: T1, Gastrin/cholecystokinin type B receptor (Rattus norvegicus, UniProt P30553); experiment: Inhibitory activity by measuring its ability to displace [3H]L-365260 from cholecystokinin receptor in rat brain; format: tissue-based
# T1 sequence (P30553 whole entry): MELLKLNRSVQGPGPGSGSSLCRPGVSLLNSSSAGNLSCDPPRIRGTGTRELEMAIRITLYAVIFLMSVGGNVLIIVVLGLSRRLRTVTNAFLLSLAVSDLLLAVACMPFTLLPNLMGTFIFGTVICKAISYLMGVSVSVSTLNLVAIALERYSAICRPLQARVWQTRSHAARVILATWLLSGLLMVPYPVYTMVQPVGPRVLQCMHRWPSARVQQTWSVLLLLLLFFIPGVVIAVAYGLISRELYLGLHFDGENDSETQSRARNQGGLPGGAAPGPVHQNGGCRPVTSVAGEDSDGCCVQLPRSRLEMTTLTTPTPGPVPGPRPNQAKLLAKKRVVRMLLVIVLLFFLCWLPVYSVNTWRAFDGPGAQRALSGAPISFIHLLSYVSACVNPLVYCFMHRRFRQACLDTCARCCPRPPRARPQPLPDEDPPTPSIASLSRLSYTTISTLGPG
# [7] = target: Adrenergic receptor alpha; experiment: Inhibitory activity by measuring its ability to displace [3H]WB-4101 from alpha-adrenergic receptor in rat brain; format: tissue-based
# [8] = target: Adrenergic receptor alpha; experiment: Inhibitory activity by measuring its ability to displace [3H]clonidine from alpha-adrenergic receptor in rat brain; format: tissue-based
# Adrenergic receptor beta = Adrenergic receptor beta (Rattus norvegicus, UniProt P18090+P10608+P26255); experiment: Inhibitory activity by measuring its ability to displace [125I]pindolol from beta-adrenergic receptor in rat brain; format: tissue-based
# [9] = Inhibitory activity by measuring its ability to displace [3H]glycine from glycine receptor in rat brain; format: tissue-based
# Glutamate NMDA receptor = experiment: Inhibitory activity by measuring its ability to displace [3H]-MK-801 from glutamate(NMDA) receptor in rat brain; format: tissue-based
# [10] = Tested for inhibitory activity by measuring its ability to displace [3H]AMPA from glutamate (non-NMDA) receptor in rat brain; format: tissue-based
# [11] = Inhibitory activity by measuring its ability to displace [3H]spiperone from dopamine or serotonin 5-HT-1 receptors in rat brain; format: tissue-based
# Opioid receptor = Opioid receptor (Rattus norvegicus, UniProt P33533+P34975+P33535); experiment: Displacement of [3H]naxolone from opiate receptor of rat brain
# Translocator protein = Translocator protein (Rattus norvegicus, UniProt P16257); experiment: Binding affinity against mitochondrial DBI complex (peripheral benzodiazepine receptor) using primary cultures of glial cells
# Sequence of Translocator protein (P16257 whole entry, looked up): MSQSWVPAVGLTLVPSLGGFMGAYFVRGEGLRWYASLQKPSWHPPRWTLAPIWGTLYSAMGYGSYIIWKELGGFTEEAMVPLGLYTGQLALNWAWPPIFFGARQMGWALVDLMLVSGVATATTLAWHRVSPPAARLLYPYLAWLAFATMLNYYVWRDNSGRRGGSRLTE
# How it was run: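 Glia from cerebella of 8-day-old Sprague–Dawley rat pups, trypsin-dissociated and grown 14 days (~95% astroglia). Cells lysed in 50 mM Hepes pH 7.4, 4 μg protein per tube. Incubated with [3H]4'-chlorodiazepam and competitor for 90 min at 4 °C, then filtered. Nonspecific binding defined with 10 μM 4'-chlorodiazepam. Triplicate competition curves; IC50 by nonlinear regression, converted to Ki (Bylund–Yamamura).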
# [12] = target: Serotonin 2 (5-HT2) receptor (Rattus norvegicus); experiment: Inhibitory activity by measuring its ability to displace [3H]ketanserin from serotonin receptor in rat brain
# [13] = target: Sigma receptor (Rattus norvegicus); experiment: Tested for inhibitory activity by measuring its ability to displace [3H]3-PPP from sigma receptor in rat brain
# Sequence of Cannabinoid receptor 1 (P20272 whole entry): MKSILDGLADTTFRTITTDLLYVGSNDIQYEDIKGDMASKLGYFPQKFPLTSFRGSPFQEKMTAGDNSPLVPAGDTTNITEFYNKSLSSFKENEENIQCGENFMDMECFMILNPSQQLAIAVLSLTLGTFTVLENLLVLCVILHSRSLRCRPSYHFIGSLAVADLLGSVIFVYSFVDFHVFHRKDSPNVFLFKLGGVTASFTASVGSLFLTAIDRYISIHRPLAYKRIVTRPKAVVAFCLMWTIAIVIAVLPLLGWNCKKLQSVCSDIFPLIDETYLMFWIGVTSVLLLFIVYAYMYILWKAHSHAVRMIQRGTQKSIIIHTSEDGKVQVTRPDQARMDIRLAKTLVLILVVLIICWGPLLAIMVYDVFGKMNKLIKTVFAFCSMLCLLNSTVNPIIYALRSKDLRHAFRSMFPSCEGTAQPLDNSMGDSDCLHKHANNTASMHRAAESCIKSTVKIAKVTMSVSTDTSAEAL
smiles,measurement,setting,value
CCCN(CCC)C(=O)Cc1c(-c2ccc(F)cc2)[nH]c2ccccc12,IC50,Cannabinoid receptor 1,> 1000 nM
same,IC50,[1],> 1000 nM
same,IC50,[2],> 1000 nM
same,IC50,[3],> 1000 nM
same,IC50,[4],> 1000 nM
same,IC50,[5],> 1000 nM
same,IC50,[6],> 1000 nM
same,IC50,[7],> 1000 nM
same,IC50,[8],> 1000 nM
same,IC50,Adrenergic receptor beta,> 1000 nM
same,IC50,[9],> 1000 nM
same,IC50,Glutamate NMDA receptor,> 1000 nM
same,IC50,[10],> 1000 nM
same,IC50,[11],> 1000 nM
same,IC50,Opioid receptor,> 1000 nM
same,Ki,Translocator protein,100 nM
same,IC50,[12],> 1000 nM
same,IC50,[13],> 1000 nM
